Common to all, as to type: functional
Assay [1] concerns Streptococcus pneumoniae. The assay can be described thus: Antibacterial activity against erythromycin-sensitive Streptococcus pneumoniae 12-8 by broth microdilution method. The method in brief:
(§1)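 Strains obtained from the Institute of Medicinal Biotechnology, Academy of Medical Sciences & Peking Union Medical College. MIC determined in vitro by broth microdilution following NCCLS recommendations.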
(In general: In broth dilution the organism is exposed to a series of concentrations in liquid medium.)

Assay [2] concerns Streptococcus pyogenes. The assay can be described thus: Antibacterial activity against erythromycin-resistant Streptococcus pyogenes 11-2 by broth microdilution method.
Assay [3] has as its system Streptococcus pneumoniae. The assay can be described thus: Antibacterial activity against erythromycin-sensitive Streptococcus pneumoniae 12-4 by broth microdilution method.
Assay [4] relates to Staphylococcus epidermidis. The assay is described as follows: Antibacterial activity against methicillin-sensitive Staphylococcus epidermidis 12-5 by broth microdilution method. The method, boiled down: as §1
Assay [5] deals with Streptococcus pneumoniae. The assay can be described thus: Antibacterial activity against erythromycin-resistant Streptococcus pneumoniae 12-6 by broth microdilution method.
In assay [6] the test system is Staphylococcus aureus. The assay can be described thus: Antibacterial activity against methicillin-sensitive Staphylococcus aureus ATCC 29213 by broth microdilution method. The method in brief: as §1
Assay [7] relates to Staphylococcus epidermidis. The assay can be described thus: Antibacterial activity against methicillin-sensitive Staphylococcus epidermidis ATCC 12228 by broth microdilution method. The method, boiled down: as §1
The subject of assay [8] is Staphylococcus epidermidis. The assay can be described thus: Antibacterial activity against methicillin-resistant Staphylococcus epidermidis 12-4 by broth microdilution method.
Assay [9] has as its system Staphylococcus epidermidis. The assay can be described thus: Antibacterial activity against methicillin-sensitive Staphylococcus epidermidis 11-20 by broth microdilution method. The method, boiled down: as §1
The test system of assay [10] is Staphylococcus epidermidis. The assay is described as follows: Antibacterial activity against methicillin-resistant Staphylococcus epidermidis 12-11 by broth microdilution method.
The test system of assay [11] is Streptococcus pneumoniae. The assay is described as follows: Antibacterial activity against erythromycin-resistant Streptococcus pneumoniae 12-5 by broth microdilution method.
Assay [12] deals with Streptococcus pneumoniae. The assay can be described thus: Antibacterial activity against erythromycin-sensitive Streptococcus pneumoniae 12-10 by broth microdilution method. The method, boiled down:
as §1

The subject of assay [13] is Streptococcus pneumoniae. The assay is described as follows: Antibacterial activity against erythromycin-sensitive Streptococcus pneumoniae 12-1 by broth microdilution method. The method, boiled down: as §1
The subject of assay [14] is Streptococcus pyogenes. The assay is described as follows: Antibacterial activity against erythromycin-sensitive Streptococcus pyogenes ATCC 19625 by broth microdilution method. The method, boiled down:
as §1

In assay [15] the test system is Staphylococcus aureus. The assay can be described thus: Antibacterial activity against methicillin-sensitive Staphylococcus aureus 12-32 by broth microdilution method. The method, boiled down:
as §1

Assay [16] concerns Streptococcus pneumoniae. The assay can be described thus: Antibacterial activity against erythromycin-sensitive Streptococcus pneumoniae 12-14 by broth microdilution method. The method, boiled down: as §1
In assay [17] the test system is Staphylococcus aureus. The assay is described as follows: Antibacterial activity against methicillin-resistant Staphylococcus aureus 12-31 by broth microdilution method.

Values after ≈ are worked out from the molar mass of the structure shown. A value given as a limit tells only on which side of the number the result lay.

Results on two compounds are retold here after ChEMBL document CHEMBL2440040, “Synthesis of 4″-O-desosaminyl clarithromycin derivatives and their anti-bacterial activities” (2013).

By MIC is commonly meant the lowest concentration found to suppress growth. A lower MIC goes with inhibition by little substance. Turning to `CC[C@H]1OC(=O)[C@H](C)[C@@H](O[C@H]2C[C@@](C)(OC)[C@@H](O[C@@H]3O[C@H](C)[C@@H](O)[C@H](N(C)C)[C@H]3O)[C@H](C)O2)[C@H](C)[C@@H](O[C@@H]2O[C@H](C)C[C@H](N(C)C)[C@H]2O)[C@@](C)(OC)C[C@@H](C)C(=O)[C@H](C)[C@@H](O)[C@]1(C)O`, the MIC against Streptococcus pneumoniae [1] was 2 µg/mL (≈ 2.17 µM); against Streptococcus pyogenes [2], over 32 µg/mL; with Streptococcus pneumoniae [3] it was 16 µg/mL (≈ 17.4 µM); in assay [4], 16 µg/mL (≈ 17.4 µM); against Streptococcus pneumoniae [5] it was 32 µg/mL (≈ 34.7 µM); in the assay on Staphylococcus aureus [6], 4 µg/mL (≈ 4.34 µM). In addition, the MIC in [7] was 16 µg/mL (≈ 17.4 µM); in assay [8], 4 µg/mL (≈ 4.34 µM); in [9], 8 µg/mL (≈ 8.68 µM); in assay [10], 2 µg/mL (≈ 2.17 µM); with Streptococcus pneumoniae [11] it was 16 µg/mL (≈ 17.4 µM); against Streptococcus pneumoniae [12], 2 µg/mL (≈ 2.17 µM). The MIC with Streptococcus pneumoniae [13] is 2 µg/mL (≈ 2.17 µM); against Streptococcus pyogenes [14] it was 2 µg/mL (≈ 2.17 µM); against Staphylococcus aureus [15] it was 16 µg/mL (≈ 17.4 µM); with Streptococcus pneumoniae [16] it was 4 µg/mL (≈ 4.34 µM); against Staphylococcus aureus [17], over 32 µg/mL.
As for `CC[C@H]1OC(=O)[C@H](C)[C@@H](O[C@H]2C[C@@](C)(OC)[C@@H](O[C@@H]3O[C@H](C)[C@@H](OCc4ccccc4)[C@H](N(C)C)[C@H]3O)[C@H](C)O2)[C@H](C)[C@@H](O[C@@H]2O[C@H](C)C[C@H](N(C)C)[C@H]2O)[C@@](C)(OC)C[C@@H](C)C(=O)[C@H](C)[C@@H](O)[C@]1(C)O`, the MIC was 32 µg/mL (≈ 31.6 µM) in the assay on Streptococcus pneumoniae [1]; over 32 µg/mL against Streptococcus pyogenes [2]; 32 µg/mL (≈ 31.6 µM) with Streptococcus pneumoniae [3]; over 32 µg/mL in assay [4]; 32 µg/mL (≈ 31.6 µM) in the assay on Streptococcus pneumoniae [5]; over 32 µg/mL in the assay with Staphylococcus aureus [6]. Also, the MIC in assay [7] is over 32 µg/mL; in assay [8], over 32 µg/mL; in assay [9], over 32 µg/mL; in assay [10], over 32 µg/mL; in the assay on Streptococcus pneumoniae [11], 32 µg/mL (≈ 31.6 µM); against Streptococcus pneumoniae [12] it was 32 µg/mL (≈ 31.6 µM). The MIC is 32 µg/mL (≈ 31.6 µM) in the assay on Streptococcus pneumoniae [13]; 32 µg/mL (≈ 31.6 µM) in the assay on Streptococcus pyogenes [14]; over 32 µg/mL against Staphylococcus aureus [15]; 32 µg/mL (≈ 31.6 µM) in the assay with Streptococcus pneumoniae [16]; over 32 µg/mL against Staphylococcus aureus [17].
